The subject of one data set is Lymphocyte. In words: Induction of mAB-CD3-mediated IFN-gamma production in CGS-21680-treated C57/BL6 mouse lymphocytes at 0.5 uM after 24 hrs by ELISA. The class given is functional, cell-based. Summed up:
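C57/BL6 mouse splenic lymphocytes activated with 0.1 μg/mL anti-CD3 mAb, then immediately given 1, 10 or 100 nM CGS 21680 with or without antagonist at 0.5 μM. Supernatant IFN-gamma measured after 24 h by sandwich ELISA (paired mAb with standard), in pg/mL; triplicates, mean ± SEM.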

The nature of data set [1]: Octanol-water partition coefficient, log P of the compound by HPLC analysis. It counts as physicochemical.
Data set [2] can be described thus: Photostability of the compound assessed as compound remaining after 2 weeks by HPLC analysis. It counts as physicochemical. To be noted: 336 h.
Data set [3] in a line: Partition coefficient, log K of the compound. The class given is physicochemical. To be noted: octanol/water.
The nature of data set [4]: Half life in rat. As to conditions: in vivo. It counts as ADME, organism-based.
The nature of data set [5]: Photostability of the compound assessed as compound remaining measured within 24 hrs by HPLC analysis. It counts as physicochemical. As to conditions: read-out: Stability.
Data set [6] in a line: Photostability of the compound assessed as compound remaining measured within 7 days by HPLC analysis. The class given is physicochemical. To be noted: read-out: Stability.
Data set [7] concerns the target Adenosine receptor A2a (Mus musculus) (UniProt Q60613). The data set is described as follows: Antagonist activity at adenosine A2A receptor in C57/BL6 mouse lymphocytes assessed as inhibition of CGS-21680-mediated cAMP accumulation after 15 mins by ELISA. It counts as functional, cell-based. Summed up:
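Splenic lymphocytes from C57/BL6 mice stimulated with 1 μM CGS 21680 (A2AR agonist), with or without antagonist over 0.1–10 μM; 15 min at 37 °C, stopped with 1 N HCl. Intracellular cAMP quantified by ELISA, expressed as pmol/million cells; triplicate samples, mean ± SEM.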

The nature of data set [8]: Half life in mouse at 20 mg/kg, ip by HPLC analysis. As to conditions: in vivo. Also on record: dose 20 mg/kg, route intraperitoneal. It counts as ADME, organism-based.

Active and inactive are the calls of the source. The calls are words filed in the database; no cut-off is given here.

Chain of Adenosine receptor A2a (Mus musculus) (Q60613 whole entry): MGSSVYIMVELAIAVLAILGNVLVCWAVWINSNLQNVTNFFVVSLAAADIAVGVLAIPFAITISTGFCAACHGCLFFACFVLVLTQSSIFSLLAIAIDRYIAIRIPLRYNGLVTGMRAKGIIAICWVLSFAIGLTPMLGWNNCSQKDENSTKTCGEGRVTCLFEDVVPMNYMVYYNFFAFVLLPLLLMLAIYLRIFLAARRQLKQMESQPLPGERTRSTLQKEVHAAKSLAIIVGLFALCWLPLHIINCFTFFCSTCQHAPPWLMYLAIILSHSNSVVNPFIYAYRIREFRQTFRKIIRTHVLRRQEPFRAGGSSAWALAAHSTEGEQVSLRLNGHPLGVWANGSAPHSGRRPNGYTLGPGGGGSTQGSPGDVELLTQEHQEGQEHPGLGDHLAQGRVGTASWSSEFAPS

Turning to `CCn1c(=O)c2c(nc(/C=C/c3ccc(C(=O)OCCOCCOCCOCCOCCOCCOCCOCCOC)c(OC)c3)n2C)n(CC)c1=O`, the result in the data set on Lymphocyte was Active. In data set [1], this molecule returned a logP of 2.8. The Stability entry in data set [2] is reported as “Stable”. Moreover, in data set [3], the “log K” value is recorded as 0.145.

Regarding `CCn1c(=O)c2c(nc(/C=C/c3ccc(OC)c(OC)c3)n2C)n(CC)c1=O` [ISTRADEFYLLINE], the result in the data set on Lymphocyte was Active. The molecule also had a half-life in [4] of 2 h. For the same molecule, the remaining at 24 h in data set [5] was determined as 10%. Moreover, the lipophilicity (logP) in data set [1] came to 2.98. The remaining at 168 h in data set [6] was > 50%. The “log K” value in data set [3] worked out at 0.162.

As to `CCn1c(=O)c2c(nc(/C=C/c3ccc(C(=O)OC)c(OC)c3)n2C)n(CC)c1=O`, the inhibition result in data set [7] is “Active”.

Turning to `Nc1nc(NCCc2ccc(O)cc2)nc2nc(-c3ccco3)nn12` [ZM-241385], in [8], the half-life is < 1 h.

Source of the values: ChEMBL document CHEMBL3091430, “Design and evaluation of xanthine based adenosine receptor antagonists: potential hypoxia targeted immunotherapies” (Bioorg Med Chem, 2013).
